Data reported in ChEMBL document CHEMBL1157617, “A new class of naphthalimide-based antitumor agents that inhibit topoisomerase II and induce lysosomal membrane permeabilization and apoptosis” (J Med Chem, 2010).
Calls of active or inactive are those of the source. The rule behind the calls is not given here.

tested on: HeLa; assay: Cytotoxicity against human HeLa cells after 24 hrs by MTT assay; conditions: not given

Question: Which IC50 does the source give for CNc1ccc2c3c(cccc13)C(=O)N(CCCN(C)C)C2=O here?
Answer: 23.4 µM

Question: Which IC50 does the source give for CCCCCCCCNc1ccc2c3c(cccc13)C(=O)N(CCCN(C)C)C2=O here?
Answer: 8.52 µM

Question: For CCCCCCCCNc1ccc2c3c(cccc13)C(=O)N(CCCN1CCN(C)CC1)C2=O, which IC50 is on record?
Answer: 8.1 µM

Question: With CCCCCCCCCCCCN1C(=O)c2cccc3c(NCCCCCCCC)ccc(c23)C1=O as the compound, how does the IC50 read?
Answer: 46.4 µM

Question: Which IC50 does the source give for CCCCCCCCCCCCNc1ccc2c3c(cccc13)C(=O)N(CCCN1CCN(C)CC1)C2=O here?
Answer: 2.89 µM

Question: With CCCCCCCCCCCCN1C(=O)c2cccc3c(NCCN(C)C)ccc(c23)C1=O as the compound, how does the IC50 read?
Answer: 9.13 µM

tested on: not listed separately; assay: Cytotoxicity against human LS 174T cells after 24 hrs by MTT assay; conditions: LS174T

Question: Which IC50 does the source give for CNc1ccc2c3c(cccc13)C(=O)N(CCCN(C)C)C2=O here?
Answer: 31.5 µM

Question: With CCCCCCCCNc1ccc2c3c(cccc13)C(=O)N(CCCN(C)C)C2=O as the compound, how does the IC50 read?
Answer: 5.87 µM

Question: For CCCCCCCCNc1ccc2c3c(cccc13)C(=O)N(CCCN1CCN(C)CC1)C2=O, which IC50 is on record?
Answer: 18.4 µM

Question: Which IC50 does the source give for CCCCCCCCCCCCN1C(=O)c2cccc3c(NCCCCCCCC)ccc(c23)C1=O here?
Answer: > 50 µM

Question: Which IC50 does the source give for CCCCCCCCCCCCNc1ccc2c3c(cccc13)C(=O)N(CCCN1CCN(C)CC1)C2=O here?
Answer: 7.43 µM

Question: Which IC50 does the source give for CCCCCCCCCCCCN1C(=O)c2cccc3c(NCCN(C)C)ccc(c23)C1=O here?
Answer: 12.8 µM

tested on: HeLa; assay: Induction of cytochrome c release into cytosol in human HeLa cells at IC50 concentration after 24 hrs by FITC/Hoechst soluble immunocytochemical staining; assay type: functional, cell-based; conditions: not given
Method in brief: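 HeLa cells were treated 24 h at compound-specific concentrations, then fixed in 10% formaldehyde, permeabilized in 90% methanol and blocked with milk. Staining was rabbit anti-cytochrome c (1:500) then FITC goat anti-rabbit IgG (1:100), 1 h each at room temperature, with 2 μg/mL Hoechst 33258 as counterstain. Cytosolic green signal was imaged by confocal microscopy.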

Question: With CCCCCCCCNc1ccc2c3c(cccc13)C(=O)N(CCCN1CCN(C)CC1)C2=O as the compound, how does the Activity read?
Answer: Active

Question: With CCCCCCCCCCCCNc1ccc2c3c(cccc13)C(=O)N(CCCN1CCN(C)CC1)C2=O as the compound, how does the Activity read?
Answer: Active

tested on: HeLa; assay: Induction of apoptosis in human HeLa cells assessed as viable cells at IC50 concentration after 24 hrs using annexin V/propidium iodide staining by flow cytometry; assay type: functional; conditions: not given
Method in brief: (§1)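 HeLa cells, seeded at 1 × 10^6 per well, were treated for 24 h at a fixed concentration set per compound. Cells were washed in cold PBS and resuspended in binding buffer. Staining was annexin V-FITC at 4 °C in the dark for 15 min, then PI for 5 min. Quadrants were read by flow cytometry: live, early apoptotic, late apoptotic, damaged. Run three times.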

Question: Which Activity does the source give for CCCCCCCCNc1ccc2c3c(cccc13)C(=O)N(CCCN1CCN(C)CC1)C2=O here?
Answer: 3.28%

tested on: HeLa; assay: Induction of apoptosis in human HeLa cells assessed as early apoptotic cells at IC50 concentration after 24 hrs using annexin V/propidium iodide staining by flow cytometry; assay type: functional; conditions: not given
Method in brief: as §1

Question: With CCCCCCCCCCCCNc1ccc2c3c(cccc13)C(=O)N(CCCN1CCN(C)CC1)C2=O as the compound, how does the Activity read?
Answer: 84.84%

tested on: HeLa; assay: Induction of lysosomal membrane permeabilization in human HeLa cells assessed as acridine orange red fluorescence at 5 uM after 24 hrs by flow cytometry; assay type: functional; conditions: not given
Method in brief: (§2)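 Each compound was tested at three concentrations on HeLa cells for 24 h. Adherent and floating cells were pooled and stained with 20 μg/mL acridine orange for 2 min at room temperature. Lysosomal rupture was scored by flow cytometry as percentage of cells with AO red fluorescence.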

Question: With CCCCCCCCNc1ccc2c3c(cccc13)C(=O)N(CCCN1CCN(C)CC1)C2=O as the compound, how does the Activity read?
Answer: 89.48%

Question: Which Activity does the source give for CCCCCCCCCCCCNc1ccc2c3c(cccc13)C(=O)N(CCCN1CCN(C)CC1)C2=O here?
Answer: 59.82%

tested on: Calf thymus DNA; assay: Binding affinity to calf thymus DNA assessed as circular dichroism by CD spectroscopy; assay type: nucleic-acid assay; conditions: Bos taurus
Method in brief: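 CT DNA (100 μM) with drug (20 μM) in 20 mM Tris-HCl pH 7.4. DNA concentration set by UV absorbance, A260/A280 above 1.8. CD spectrum recorded 200-400 nm in a 1 cm cell after shaking, thermal equilibration and buffer subtraction. Analysed over 230-300 nm.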

Question: With CCCCCCCCNc1ccc2c3c(cccc13)C(=O)N(CCCN1CCN(C)CC1)C2=O as the compound, how does the Activity read?
Answer: inactive

Question: For CCCCCCCCCCCCNc1ccc2c3c(cccc13)C(=O)N(CCCN1CCN(C)CC1)C2=O, which Activity is on record?
Answer: inactive

tested on: HL-60; assay: Cytotoxicity against human HL60 cells after 72 hrs by MTT assay; assay type: functional, cell-based; conditions: HL-60, 24 h, in the assay text read “after 24 hrs” for “after 72 hrs”
Method in brief: (§3)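 MTT viability assay on HeLa, HL-60, MCF-7, MKN45 and LS174 cells. MTT (500 μg/mL) was added for 4 h at 37 °C and formazan dissolved in DMSO; A570 was read. IC50 came from linear regression; experiments were done in triplicate.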

Question: For CNc1ccc2c3c(cccc13)C(=O)N(CCCN(C)C)C2=O, which IC50 is on record?
Answer: 21.6 µM

Question: For CCCCCCCCNc1ccc2c3c(cccc13)C(=O)N(CCCN(C)C)C2=O, which IC50 is on record?
Answer: 5.53 µM

Question: With CCCCCCCCNc1ccc2c3c(cccc13)C(=O)N(CCCN1CCN(C)CC1)C2=O as the compound, how does the IC50 read?
Answer: 5.7 µM

Question: With CCCCCCCCCCCCN1C(=O)c2cccc3c(NCCCCCCCC)ccc(c23)C1=O as the compound, how does the IC50 read?
Answer: > 50 µM

Question: Which IC50 does the source give for CCCCCCCCCCCCNc1ccc2c3c(cccc13)C(=O)N(CCCN1CCN(C)CC1)C2=O here?
Answer: 2.98 µM

Question: Which IC50 does the source give for CCCCCCCCCCCCN1C(=O)c2cccc3c(NCCN(C)C)ccc(c23)C1=O here?
Answer: 5.32 µM

tested on: HeLa; assay: Induction of lysosomal membrane permeabilization in human HeLa cells assessed as acridine orange red fluorescence at 8 uM after 24 hrs by flow cytometry; assay type: functional; conditions: not given
Method in brief: as §2

Question: For CCCCCCCCNc1ccc2c3c(cccc13)C(=O)N(CCCN1CCN(C)CC1)C2=O, which Activity is on record?
Answer: 91.86%

tested on: HeLa; assay: Induction of lysosomal membrane permeabilization in human HeLa cells assessed as acridine orange red fluorescence at 11 uM after 24 hrs by flow cytometry; assay type: functional; conditions: not given
Method in brief: as §2

Question: For CCCCCCCCNc1ccc2c3c(cccc13)C(=O)N(CCCN1CCN(C)CC1)C2=O, which Activity is on record?
Answer: 83.18%

tested on: MCF7; assay: Cytotoxicity against human MCF7 cells after 24 hrs by MTT assay; conditions: MCF7, 24 h

Question: For CCCCCCCCNc1ccc2c3c(cccc13)C(=O)N(CCCN1CCN(C)CC1)C2=O, which IC50 is on record?
Answer: 5.72 µM

molecular target: DNA topoisomerase 2-alpha (Homo sapiens) (UniProt P11388); assay: Inhibition of DNA topoisomerase 2-mediated kDNA decatenation at 100 uM; conditions: not given
Sequence (P11388 whole entry): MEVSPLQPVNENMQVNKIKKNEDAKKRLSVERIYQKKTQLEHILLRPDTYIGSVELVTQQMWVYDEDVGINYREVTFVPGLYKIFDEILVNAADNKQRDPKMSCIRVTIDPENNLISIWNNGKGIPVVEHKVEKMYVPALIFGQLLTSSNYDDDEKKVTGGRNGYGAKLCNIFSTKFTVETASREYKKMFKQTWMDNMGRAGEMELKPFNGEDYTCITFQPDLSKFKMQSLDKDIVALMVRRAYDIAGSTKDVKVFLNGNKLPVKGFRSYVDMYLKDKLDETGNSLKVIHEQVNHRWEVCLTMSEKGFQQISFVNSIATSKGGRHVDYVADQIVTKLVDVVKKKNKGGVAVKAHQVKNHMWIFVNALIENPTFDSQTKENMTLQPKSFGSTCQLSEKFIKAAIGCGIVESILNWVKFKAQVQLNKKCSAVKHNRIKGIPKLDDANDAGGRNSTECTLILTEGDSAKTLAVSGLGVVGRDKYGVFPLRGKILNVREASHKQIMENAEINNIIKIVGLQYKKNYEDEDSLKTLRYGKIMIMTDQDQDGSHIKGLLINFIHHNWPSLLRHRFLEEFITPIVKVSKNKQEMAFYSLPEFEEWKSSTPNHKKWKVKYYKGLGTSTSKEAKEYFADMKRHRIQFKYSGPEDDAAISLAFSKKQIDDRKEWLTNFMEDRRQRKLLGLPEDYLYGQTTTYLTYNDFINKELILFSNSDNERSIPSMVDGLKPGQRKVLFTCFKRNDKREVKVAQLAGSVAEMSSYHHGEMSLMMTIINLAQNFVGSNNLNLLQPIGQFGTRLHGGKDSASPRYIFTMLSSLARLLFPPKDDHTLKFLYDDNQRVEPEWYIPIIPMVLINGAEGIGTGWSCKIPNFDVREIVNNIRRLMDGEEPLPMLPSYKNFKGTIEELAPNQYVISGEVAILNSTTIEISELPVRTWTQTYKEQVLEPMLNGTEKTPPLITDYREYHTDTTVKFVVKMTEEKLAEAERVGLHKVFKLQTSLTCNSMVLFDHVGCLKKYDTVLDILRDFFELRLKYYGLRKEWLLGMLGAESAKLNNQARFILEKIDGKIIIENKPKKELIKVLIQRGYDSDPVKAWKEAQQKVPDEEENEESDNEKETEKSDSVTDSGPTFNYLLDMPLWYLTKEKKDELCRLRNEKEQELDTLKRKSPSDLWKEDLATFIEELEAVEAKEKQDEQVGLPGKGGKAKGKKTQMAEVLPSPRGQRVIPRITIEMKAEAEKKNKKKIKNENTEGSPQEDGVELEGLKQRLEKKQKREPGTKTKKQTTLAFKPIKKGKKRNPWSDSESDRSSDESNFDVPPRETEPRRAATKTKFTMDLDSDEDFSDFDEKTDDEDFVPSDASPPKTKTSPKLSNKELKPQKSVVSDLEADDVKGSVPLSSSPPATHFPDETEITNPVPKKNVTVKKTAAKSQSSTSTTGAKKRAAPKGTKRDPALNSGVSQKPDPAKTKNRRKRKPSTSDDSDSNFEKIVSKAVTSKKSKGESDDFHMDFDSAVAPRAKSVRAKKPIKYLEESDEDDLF
Method in brief: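 Cell-free topo II decatenation: 0.2 μg kDNA was incubated with HeLa-cell topo II extract and compound at 100 μM. The cleavage buffer contained 50 mM Tris-HCl pH 8.0, 120 mM KCl, 10 mM MgCl2, 1 mM ATP and 0.5 mM DTT. Reactions ran 15 min at 37 °C and were stopped with SDS. Products were resolved on 1% agarose and stained with ethidium bromide.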

Question: Which Activity does the source give for CCCCCCCCNc1ccc2c3c(cccc13)C(=O)N(CCCN1CCN(C)CC1)C2=O here?
Answer: Active

Question: For CCCCCCCCCCCCNc1ccc2c3c(cccc13)C(=O)N(CCCN1CCN(C)CC1)C2=O, which Activity is on record?
Answer: Active

Question: With COc1cccc2c1C(=O)c1c(O)c3c(c(O)c1C2=O)C[C@@](O)(C(=O)CO)C[C@@H]3O[C@H]1C[C@H](N)[C@H](O)[C@H](C)O1 as the compound, how does the Activity read?
Answer: Active

tested on: MKN-45; assay: Cytotoxicity against human MKN45 cells after 24 hrs by MTT assay; conditions: MKN-45, 24 h

Question: For CNc1ccc2c3c(cccc13)C(=O)N(CCCN(C)C)C2=O, which IC50 is on record?
Answer: > 50 µM

Question: Which IC50 does the source give for CCCCCCCCNc1ccc2c3c(cccc13)C(=O)N(CCCN(C)C)C2=O here?
Answer: 17.6 µM

Question: With CCCCCCCCNc1ccc2c3c(cccc13)C(=O)N(CCCN1CCN(C)CC1)C2=O as the compound, how does the IC50 read?
Answer: 22.2 µM

Question: For CCCCCCCCCCCCN1C(=O)c2cccc3c(NCCCCCCCC)ccc(c23)C1=O, which IC50 is on record?
Answer: > 50 µM

Question: For CCCCCCCCCCCCNc1ccc2c3c(cccc13)C(=O)N(CCCN1CCN(C)CC1)C2=O, which IC50 is on record?
Answer: 8.43 µM

Question: For CCCCCCCCCCCCN1C(=O)c2cccc3c(NCCN(C)C)ccc(c23)C1=O, which IC50 is on record?
Answer: 9.03 µM

tested on: MCF7; assay: Cytotoxicity against human MCF7 cells after 72 hrs by MTT assay; assay type: functional, cell-based; conditions: MCF7, 24 h, in the assay text read “after 24 hrs” for “after 72 hrs”
Method in brief: as §3

Question: Which IC50 does the source give for CNc1ccc2c3c(cccc13)C(=O)N(CCCN(C)C)C2=O here?
Answer: 9.66 µM

Question: For CCCCCCCCNc1ccc2c3c(cccc13)C(=O)N(CCCN(C)C)C2=O, which IC50 is on record?
Answer: 5.15 µM

Question: With CCCCCCCCCCCCN1C(=O)c2cccc3c(NCCCCCCCC)ccc(c23)C1=O as the compound, how does the IC50 read?
Answer: > 50 µM

Question: For CCCCCCCCCCCCNc1ccc2c3c(cccc13)C(=O)N(CCCN1CCN(C)CC1)C2=O, which IC50 is on record?
Answer: 2.48 µM

Question: With CCCCCCCCCCCCN1C(=O)c2cccc3c(NCCN(C)C)ccc(c23)C1=O as the compound, how does the IC50 read?
Answer: 3.57 µM

tested on: HeLa; assay: Induction of lysosomal membrane permeabilization in human HeLa cells assessed as acridine orange red fluorescence at 1 uM after 24 hrs by flow cytometry; assay type: functional; conditions: not given
Method in brief: as §2

Question: For CCCCCCCCCCCCNc1ccc2c3c(cccc13)C(=O)N(CCCN1CCN(C)CC1)C2=O, which Activity is on record?
Answer: 96.01%

tested on: Nucleic Acid; assay: Induction of conformational changes in Escherichia coli pBR322 DNA assessed as DNA relaxation at 100 uM after 2 hrs by gel electrophoresis; assay type: nucleic-acid assay; conditions: not given
Method in brief: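 pBR322 plasmid (200 ng) was incubated with compound at 100 μM in Tris-HCl pH 7.4 for 2 h at 37 °C. Samples ran on 1% agarose and were stained with ethidium bromide; supercoiled versus relaxed forms were judged from gel migration.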

Question: For CCCCCCCCNc1ccc2c3c(cccc13)C(=O)N(CCCN1CCN(C)CC1)C2=O, which Activity is on record?
Answer: inactive

Question: For CCCCCCCCCCCCNc1ccc2c3c(cccc13)C(=O)N(CCCN1CCN(C)CC1)C2=O, which Activity is on record?
Answer: inactive

Question: With COc1cccc2c1C(=O)c1c(O)c3c(c(O)c1C2=O)C[C@@](O)(C(=O)CO)C[C@@H]3O[C@H]1C[C@H](N)[C@H](O)[C@H](C)O1 as the compound, how does the Activity read?
Answer: Active

tested on: HeLa; assay: Induction of lysosomal membrane permeabilization in human HeLa cells assessed as acridine orange red fluorescence at 3 uM after 24 hrs by flow cytometry; assay type: functional; conditions: not given
Method in brief: as §2

Question: For CCCCCCCCCCCCNc1ccc2c3c(cccc13)C(=O)N(CCCN1CCN(C)CC1)C2=O, which Activity is on record?
Answer: 95.2%

tested on: HeLa; assay: Induction of apoptosis in human HeLa cells assessed as damaged cells at IC50 concentration after 24 hrs using annexin V/propidium iodide staining by flow cytometry; assay type: functional; conditions: not given
Method in brief: as §1

Question: For CCCCCCCCNc1ccc2c3c(cccc13)C(=O)N(CCCN1CCN(C)CC1)C2=O, which Activity is on record?
Answer: 96.66%

same assay, conditions: in the assay text read “late apoptotic cells” for “damaged cells”

Question: Which Activity does the source give for CCCCCCCCCCCCNc1ccc2c3c(cccc13)C(=O)N(CCCN1CCN(C)CC1)C2=O here?
Answer: 14.96%

tested on: HeLa; assay: Induction of apoptosis in human HeLa cells assessed as late apoptotic cells at IC50 concentration after 24 hrs using annexin V/propidium iodide staining by flow cytometry; assay type: functional; conditions: not given
Method in brief: as §1

Question: Which Activity does the source give for CCCCCCCCNc1ccc2c3c(cccc13)C(=O)N(CCCN1CCN(C)CC1)C2=O here?
Answer: 96.7%
